Compound activity as filed in PubChem BioAssay.
Thrombin inh = human alpha-thrombin inhibitors, primary screen, counter-screen for coagulation protease inhibitor project, biochemical, 1536-well, fluorogenic AMC substrate | 220,000 compounds, 0.26% hits | inhibition, % at 5 µM | Boc-VPR-AMC fluorogenic substrate cleavage | AID 1046, 2008 | Prothrombin (Homo sapiens), P00734;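 active = inhibition at or above 40%; inactive = inhibition below 40%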;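 also: 0% = enzyme with no compound and 100% = wells without enzyme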
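System: human alpha-thrombin protein; Compound dosing: one concentration per compound, 5 µM, with 0.2% DMSO; Timing: reaction at room temperature; Technique: AMC fluorescence, 355/460 nm; Controls: enzyme without compound as high, wells lacking enzyme as low.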
hK5 inh = human KLK5 protease inhibitors, primary screen, biochemical, 1536-well | Kallikrein-5 (Homo sapiens), Q9Y337 | recombinant hK5, fluorogenic AMC substrate cleavage | inhibition, % at 5 µM | 210,000 compounds, 0.59% hits;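 active = inhibition of 40% or more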;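 also: 0% = enzyme controls without compound and 100% = no-enzyme blanks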
FXIIa inh = human FXIIa protease inhibitors, primary screen, biochemical, 1536-well. purified FXIIa, Boc-QGR-AMC fluorogenic substrate, 2 h. 220,000 compounds, 0.3% hits. AID 800, 2007. inhibition, % at 5 µM; in the data active = inhibition above about 40%;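 also: 0% = enzyme with no compound and 100% = blank without enzyme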
Target sequence (P00748 20-372 limits assumed): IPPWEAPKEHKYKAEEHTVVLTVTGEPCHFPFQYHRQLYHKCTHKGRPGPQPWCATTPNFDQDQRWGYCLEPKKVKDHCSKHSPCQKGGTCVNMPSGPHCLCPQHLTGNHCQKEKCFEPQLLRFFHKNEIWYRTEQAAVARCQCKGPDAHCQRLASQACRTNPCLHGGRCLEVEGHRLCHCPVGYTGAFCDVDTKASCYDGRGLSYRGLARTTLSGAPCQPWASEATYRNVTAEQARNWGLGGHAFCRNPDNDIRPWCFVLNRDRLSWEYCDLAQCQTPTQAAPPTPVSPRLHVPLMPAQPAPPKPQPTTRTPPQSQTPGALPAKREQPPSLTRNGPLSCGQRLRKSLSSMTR
Target sequence (P00748 373-615 limits assumed): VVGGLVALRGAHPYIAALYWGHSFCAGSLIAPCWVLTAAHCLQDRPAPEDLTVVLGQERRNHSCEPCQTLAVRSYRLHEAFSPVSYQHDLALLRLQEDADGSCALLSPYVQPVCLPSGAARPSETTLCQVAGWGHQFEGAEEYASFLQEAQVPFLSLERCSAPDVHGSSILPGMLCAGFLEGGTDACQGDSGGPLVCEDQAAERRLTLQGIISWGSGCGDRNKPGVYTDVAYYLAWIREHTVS
EP2 mod = EP2 receptor modulators, cAMP readout, primary screen, cell-based, HTRF cAMP, PGE2 stimulation. Prostaglandin E2 receptor EP2 subtype (Homo sapiens), P43116. EP2-expressing cells, cAMP HTRF FRET, PGE2 co-stimulation. induction, % at 25 µM. 260,000 compounds, 0.83% hits. AID 940, 2007;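 active = compounds whose cAMP rise, as percent of the full-agonist control response, exceeds 60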;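 also: rat C6 glioma line stably carrying human EP2 under a CMV promoter; the protocol text gives 20 µM as final concentration; 100% = response of wells given 1 µM PGE2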
PGE2 EP2 inh = human EP2 receptor antagonists, primary screen, TR-FRET cAMP, C6 glioma cells. Prostaglandin E2 receptor EP2 subtype (Homo sapiens), P43116. C6 glioma cells expressing human EP2; cells stimulated with saturating PGE2. inhibition, % at 25 µM. 260,000 compounds, 0.52% hits. AID 1422, 2008;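 active = percent inhibition above 40 after rounding to a whole number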;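 also: rat C6 glioma host cells with rolipram phosphodiesterase inhibitor present; the protocol text gives 20 µM as final concentration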
FXIa inh 1536 = human FXIa protease inhibitors, primary screen, biochemical, 1536-well; Coagulation factor XI (Homo sapiens), P03951; purified FXIa, Boc-Glu-Ala-Arg-AMC fluorogenic substrate; inhibition, % at 5 µM; 220,000 compounds, 0.14% hits; AID 798, 2007;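 active = inhibition of at least 40%; inactive = inhibition below 40%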;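 also: fluorescence of freed AMC excited at 355 nm; 0% = enzyme without compound and 100% = no enzyme blank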
* hit, by the source's call. Only some compounds are listed: those with a hit (about 2.1% of all), similar ones and a draw of the others.

For Cc1ccc(CN2CCSc3ccc(C(=O)NCc4ccccn4)cc32)cc1 the results were Thrombin inh 0.9, hK5 inh -1.0, FXIIa inh 1.1, EP2 mod 61.2*, PGE2 EP2 inh 8.8 and FXIa inh 1536 -4.8.
`CCc1cc2cccc(C)c2nc1SCC(=O)N1CCCC1` gave EP2 mod 64.5* and PGE2 EP2 inh 8.3.
Screening CCc1ccc2[nH]c(=O)c(CN(Cc3ccccc3OC)Cc3nnnn3CC3CCCO3)cc2c1 (stereo not given) returned EP2 mod 38.5 and PGE2 EP2 inh 6.5.
`O=C(C[n+]1cc(-c2ccccc2)n2c1CCC2)Nc1nc(-c2ccccc2)cs1` gave Thrombin inh 18.1, hK5 inh 41.6*, FXIIa inh 40.9*, EP2 mod 9.2, PGE2 EP2 inh 3.2 and FXIa inh 1536 30.0.
`O=C(CN1CCC(O)(c2cccnc2)CC1)NCCc1ccccc1` gave EP2 mod -39.3.
`Cc1cc2c(C)cc(=O)[nH]c2cc1N` gave EP2 mod -3.9 and PGE2 EP2 inh 7.4.
`CCc1ccc[n+](-c2[nH]c(=O)sc2/C=N/NC([S-])=Nc2ccccc2)c1` gave Thrombin inh 34.4, hK5 inh 16.6, FXIIa inh -0.9, EP2 mod -6.0, PGE2 EP2 inh 4.8 and FXIa inh 1536 -10.0.
Screening CC(C)(C)c1ccc(C(=O)CSc2nc3ccccc3c(=O)[nH]2)cc1 returned Thrombin inh 13.6, hK5 inh 40.2*, FXIIa inh 10.0, EP2 mod 27.1, PGE2 EP2 inh 4.5 and FXIa inh 1536 13.7.
Screening CC(=O)Nc1ccc(NC(=O)CSc2ncnn2-c2ccccc2)cc1 returned Thrombin inh 2.5, hK5 inh -3.0, FXIIa inh 42.7*, EP2 mod -46.6, PGE2 EP2 inh 9.6 and FXIa inh 1536 1.1.
Screening CO[C@@H]1/C=C\O[C@]2(C)Oc3c(C)c(O)c4c(O)c(cc(O)c4c3C2=O)NC(=O)C(C)=C/C=C\[C@H](C)[C@@H](O)[C@H](C)[C@H](O)[C@H](C)[C@H](OC(C)=O)[C@@H]1C returned EP2 mod 37.8 and PGE2 EP2 inh 44.6*.
`O=c1c2ccccc2nc(-c2cccs2)n1-c1cccc2ccccc12` gave Thrombin inh -8.5, hK5 inh -12.3, FXIIa inh 3.7, EP2 mod 62.4*, PGE2 EP2 inh 10.4 and FXIa inh 1536 11.8.
For O=C(Cc1c[nH]c2ccccc12)N1C2CCC1CC(c1ccc(F)cc1)C2 (stereo not given) the results were EP2 mod -42.9 and PGE2 EP2 inh 4.0.
`Cc1ccccc1NC(=O)Cn1c(O)c(N=NC(=O)c2ccccc2O)c2ccccc21` gave Thrombin inh 24.0, hK5 inh 65.5*, FXIIa inh 11.2, EP2 mod 7.2, PGE2 EP2 inh 11.0 and FXIa inh 1536 19.9.
`O=S1(=O)c2ccccc2N=NN1Cc1cc(Cl)cc(Cl)c1` gave Thrombin inh -0.5, hK5 inh -25.9, FXIIa inh 15.9, EP2 mod 11.0, PGE2 EP2 inh 10.9 and FXIa inh 1536 1.2.
COc1ccc(OC)c(/C=N/Nc2cc(C)nc(N3CCOCC3)n2)c1 was read as Thrombin inh 13.3, hK5 inh 58.3*, FXIIa inh 40.0*, EP2 mod 1.7, PGE2 EP2 inh 2.4 and FXIa inh 1536 33.6.
CCOC(=O)C1=C(c2ccccc2)NC(=S)NC1c1cccc(OC)c1OCC (stereo not given) was read as EP2 mod 23.8 and PGE2 EP2 inh 13.3.
CC(=O)C1CC(CC(=O)n2nc(N)c3c(C(F)(F)F)cc(C)nc32)C1(C)C (stereo not given) was read as EP2 mod -43.7 and PGE2 EP2 inh 6.2.
